This is an account of results in PubChem BioAssay.

The list shows a part of the results. A number with no mark means an inactive call. The source made the active and inactive calls.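 How the source made its calls, unless noted: active means mean inhibition across replicates above about 50% (limit read from the data); inactive means the rest.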

As a reminder, the inhibition is the relative decrease from the control value, in per cent.

Sentrin-specific protease 8 (Homo sapiens), sequence (Q96LD8 whole entry, looked up): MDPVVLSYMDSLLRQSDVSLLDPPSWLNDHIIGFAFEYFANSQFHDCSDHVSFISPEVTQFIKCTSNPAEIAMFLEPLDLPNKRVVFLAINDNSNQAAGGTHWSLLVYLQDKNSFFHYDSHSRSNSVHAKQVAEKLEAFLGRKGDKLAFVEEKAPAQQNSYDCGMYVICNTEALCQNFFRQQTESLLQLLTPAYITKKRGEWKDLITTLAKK

System in the first assay: not listed separately
Nature of the assay: activators of apoptotic CHOP UPR arm, confirmation, cell-based, CHO-CHOP luciferase reporter, single concentration (AID 463112; in the data active means activation above about 33%;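 further: 0% = DMSO wells and 100% = tunicamycin 10 µg/mL wells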). The following applies: CHO-CHOP cells, CHOP-luciferase reporter luminescence; at 10 µM; active compounds read high; percent of tunicamycin response, DMSO as zero. In a few lines:
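assay system = CHO-CHOP luciferase reporter cell line | compound dosing = 10 µM single point, 0.5% DMSO | times = overnight cell seeding before dosing, 6 h compound exposure at 37 °C | signal = luciferase luminescence measured with Steady-Glo reagent | controls = tunicamycin 10 µg/mL as high control, DMSO alone as low control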
(In a reporter assay the amount or activity of a reporter protein is the signal.)
Take `O=C(/C(=C/c1cccc(Cl)c1)c1nc2ccccc2[nH]1)c1ccccc1`: the activation was 115% (active). The same measure, in the same setting: then `Cc1cc(C)nc(S/C=C/C(=O)c2ccccc2)n1`, with 83.4% (active); and `CC1=CC(C)(C)Nc2ccc(OC(=O)CN3C(=O)C4CCCCC4C3=O)cc21` (stereo not given), with 68% (active); and `Cc1cccc(-n2ncc(Cl)c(Cl)c2=O)c1`, with 29.5%. Same read-out and setting: the value for `COc1cc(NC(=O)c2cncc(-c3ccc(C#N)cc3)c2)cc(C(=O)Nc2cccc(C(F)(F)F)c2)c1` was 83.5% (active); that for `O=C(Nc1ccc(OC(F)(F)F)cc1)c1ccc2c(c1)no[n+]2[O-]` was 24.4%. The same measure, in the same setting: then `O=C1C=CC(=O)N1c1ccc(N2CCCCC2)cc1`, with 60.2% (active); and `O=C(CCl)Nc1cccc(CP(=O)(c2ccccc2)c2ccccc2)c1`, with 34% (active); and `CCOC(=O)c1c(NC(=O)CCl)sc(C(=O)N(CC)CC)c1C`, with 27%.

Another assay addresses Sentrin-specific protease 8 (Homo sapiens) (UniProt Q96LD8). Nature of the assay: SENP8 protease inhibitors, retest, confirmation, biochemical, luminescence, single concentration (AID 488912). The conditions noted are these: Recombinant SENP8, Z-RLRGG-aminoluciferin luminescence, 60 min; at 12.5 µM; active compounds read high.
As for `Cc1ccc(F)c(NC(=O)CCc2ccccc2)c1`, the inhibition was 36.4%. On the same count and under the same terms, then `CN(CCO)c1ccc(/C=N/Nc2nncc3ccccc23)cc1`, with 98.7% (active); and `C/C(=C\C(=O)c1ccccc1)Nc1cccc(O)c1`, with 43.1%. In the case of `O=c1c(-c2cccc(Cl)c2)c[nH]n1-c1ccccc1`, the inhibition is 63.9% (active). On the same count and under the same terms, the value for `COCCN(CCOC)c1nc(N)c2c(N)nc3c(c2c1C#N)CC(=O)N3Cc1ccc(Cl)cc1` was -5.5%; that for `O=C(Nc1ccccc1)c1cc2ccccc2[nH]1` was -22.5%; that for `Cc1cccc(NS(=O)(=O)c2cccc(C(=O)NNC(=O)c3ccccc3O)c2)c1` was 26.9%. As to `CC(=O)Oc1ccc2c(c1)C(=O)c1ccccc1C2=O`, the inhibition was 38.1%.

On to `Cc1ccn2cc(-c3nonc3C)cc2c1`, for which the inhibition was 47.6%.

`CC(C)Cc1cc(C(=O)Nc2cc(Br)ccc2O)no1`: the inhibition was 6%. On the same count and under the same terms, the value for `Cc1nonc1C(=O)N/N=C/c1ccc(O)cc1` was 99.5% (active); that for `Cc1cccc(OC(=O)c2sc3ncn(C)c(=O)c3c2C)c1` was 1.1%.

As for `Cc1cccc(Nc2nc(-c3ccccc3)cs2)n1`, the inhibition was -7.1%. Regarding `O=C(/C=C/c1ccco1)Nc1ccc(Oc2ccccc2)cc1`, the inhibition is 51% (active). Same read-out and setting: the value for `Cc1[nH]n(-c2ccc([N+](=O)[O-])cc2)c(=O)c1C=NCCN1CCN(C(=O)c2ccccc2F)CC1` was 20.7%; that for `COc1ccc(NC(=O)Nc2cccc3cccnc23)cc1` was 86.4% (active). On the same count and under the same terms, the value for `Nc1ccc(-c2nnc(-c3ccccc3)o2)cc1` was 51.2% (active); that for `O=C(Nc1ccccc1)Nc1ccccc1C(=O)NCc1ccco1` was 2.7%; that for `CCOC(=O)c1cnc2[nH]c3ccccc3n2c1=O` was 30.1%. The same measure, in the same setting: the value for `Cc1cc(C(=O)N/N=C/c2ccc(N3CCOCC3)cc2)c(C)o1` was 86.9% (active); that for `COc1ccccc1C(=O)Nc1ccc(NC(=O)c2ccco2)c(C)c1` was 45.3%.

For the molecule `COc1cccc(OCC(O)CNC(=O)c2oc3c(C)c(C)ccc3c2C)c1` (stereo not given), the inhibition is 5.2%. On the same count and under the same terms, the value for `COCn1c(COc2ccccc2)nc2ccccc21` was 39.7%; that for `O=C(OC1CCOC1=O)c1ccc(-c2nc3ccccc3s2)s1` (stereo not given) was 92.5% (active). The same measure, in the same setting: the value for `Nc1ccccc1/C=N\N=C/c1ccccc1N` was 52.9% (active). On the same count and under the same terms, the value for `CC(=O)Oc1ccc2c(=O)oc(-c3ccc([N+](=O)[O-])cc3)nc2c1` was -6.1%; that for `CCOc1ccc2nc(C(=O)N3CCCC(C)C3)sc2c1` (stereo not given) was 59.3% (active); that for `Clc1ccc(Nc2ccc3ccccc3n2)cc1` was 87.7% (active). With `COC(=O)c1ccc(NCC(=O)c2ccccc2)cc1`, the inhibition is 10.5%. Same read-out and setting: the value for `CCOC(=O)/C(C#N)=C/c1ccc(N2CCCCC2)cc1` was 25.6%; that for `c1ccc(-c2cc(-c3ccccc3)[nH]n2)cc1` was 69.7% (active).
